Source: PubChem
HSF1 activator: increases HSF-1 driven luciferase reporter signal; activation, % at 9 µM; NIH3T3-HGL HSF-1 luciferase reporter, MG132, 8 h; 100% = twice DMSO control signal; AID 504408; 300,000 tested, 1.7% active;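 active means mean replicate activation of at least 50% with a set share of replicates each reaching 50%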;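 further: 0% = median of the neutral control wells and 100% = twice that signal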
SR-BI uptake up: activators of SR-BI mediated HDL lipid uptake; CHO ldlA[mSR-BI] cells, DiI-HDL uptake fluorescence, 3 h; 100 = double the neutral-control signal; 320,000 tested, 0.096% active; activation, % at 12.5 µM;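 active means mean replicate activation of at least 60% and every replicate at or above 60%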;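 further: 0% = median plate neutral-control signal and 100% = twice that signal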
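material = CHO ldlA[mSR-BI] cells | medium = Ham's F12 with 0.5% BSA, HEPES 25 mM, pH 7.4 | reagent = fluorescent DiI-HDL, 10 µg/mL final | compound dosing = single-point compound dose | incubation = 3 h, 37 °C | measured by = bottom-read fluorescence, 550/595 nm | measure = HDL uptake via cellular fluorescence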
SR-BI HDL uptake: mouse SR-BI HDL lipid transfer inhibition; Q61009; ldlA[mSR-BI] CHO cells, DiI-HDL uptake fluorescence, 3 h; inhibition, % at 12.5 µM; 320,000 tested, 0.96% active;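 active means mean replicate inhibition of at least 70% and a set share of replicates each scoring 70 or more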;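 further: 0% = median of neutral control wells and 100% = median of positive control wells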
Target sequence (Q61009 whole entry, looked up): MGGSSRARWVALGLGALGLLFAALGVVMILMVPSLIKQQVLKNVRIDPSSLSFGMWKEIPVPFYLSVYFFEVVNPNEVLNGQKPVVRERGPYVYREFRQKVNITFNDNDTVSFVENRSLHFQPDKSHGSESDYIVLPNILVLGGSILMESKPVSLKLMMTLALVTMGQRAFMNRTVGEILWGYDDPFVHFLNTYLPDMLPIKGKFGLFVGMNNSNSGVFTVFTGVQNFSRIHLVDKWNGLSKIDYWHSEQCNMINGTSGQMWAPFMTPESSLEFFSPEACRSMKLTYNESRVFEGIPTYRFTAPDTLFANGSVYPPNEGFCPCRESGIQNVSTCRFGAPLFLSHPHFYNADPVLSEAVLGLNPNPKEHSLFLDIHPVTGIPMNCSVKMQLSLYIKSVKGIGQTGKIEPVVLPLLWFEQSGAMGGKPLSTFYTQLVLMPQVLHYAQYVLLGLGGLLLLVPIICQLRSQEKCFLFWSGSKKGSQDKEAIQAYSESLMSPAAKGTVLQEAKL
MITF act: increases MITF-driven TRPM1 promoter luciferase signal; SK-MEL-5 TRPM1-promoter luciferase, 24 h; % of positive control, neutral wells = 0; activation, % at 12.5 µM; 300,000 tested, 0.75% active; AID 588334;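 active means mean activation of at least 80% with every replicate also reaching 80%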;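 further: 0% = neutral control wells and 100% = parthenolide positive control wells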
Wnt bcat act: Wnt/beta-catenin pathway activation; 300,000 tested, 1.2% active; Wnt/beta-catenin reporter cell assay, activator, plate reader; activation, % at 9.35 µM; in the data active means activation above about 30%, passing the limit was not always enough;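 further: 0% = neutral control wells and 100% = positive control wells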
Numbers without * were called inactive; . = no result given. A selection: hits, their analogues and other compounds. The true share with any hit is near 3.6%.

SMILES	HSF1 activator	SR-BI uptake up	SR-BI HDL uptake	MITF act	Wnt bcat act
CC(C)[C@@H]1O[C@H](CCc2ccccc2)CC2=C1C(=O)OC(C)(C)O2	.	.	.	.	-1
COc1ccc(CCNC(=O)CSc2nc3cc(Cl)ccc3o2)cc1OC	66*	-14	14	-9	.
CCn1c2ccccc2c2cc(NC(=O)CSc3nnc(-c4ccc(OC)c(OC)c4)n3N)ccc21	5	-35	35	.	.
NC(=S)N/N=C/c1ccccc1[N+](=O)[O-]	-2	-13	13	10	-1
COc1cccc(-c2cnc3c(c2)C(=O)N([C@H](C)CO)C[C@@H](C)[C@H](CN(C)C(=O)Nc2ccccc2F)O3)c1	.	.	.	.	-4
C(=N\Nc1ncnc2nc[nH]c12)/c1cccs1	15	5	-5	56	61*
Cc1cc(SCC(=O)N/N=C/c2ccc(O)c(O)c2)c(C)cc1Br	63*	0	0	-23	.
O=[N+]([O-])c1ccc(NN=Cc2ccccc2)nc1	.	-17	17	148*	50*
O=[N+]([O-])c1ccc(N/N=C/c2cccs2)nc1	37	-13	13	109*	56*
COc1ccc(/C=N/Nc2nccnc2Cl)c(OC)c1	5	-39	39	88*	.
COc1ccc(-c2csc(C(NC(C)=O)c3ccccc3)n2)cn1 (stereo not given)	.	.	.	.	-2
Cn1cc(-c2ccc3c(c2)OCO3)c2ccccc21	.	.	.	.	2
NC(=O)[C@H]1CC2(CC(c3cccc(NC(=O)COc4ccc(Cl)cc4)c3)=NO2)CN1C(=O)c1ccccc1C(=O)c1ccccc1 (stereo not given in full)	26	-77	77*	-12	-1
N#Cc1ccccc1C[C@H](N)C(=O)NC[C@H]1O[C@@H](n2cnc3c(N)ncnc32)[C@H](O)[C@@H]1O	.	.	.	.	-3
C[C@H](NC(=O)[C@@H]1CCCN1C(=O)[C@@H]1CCCN1C(=O)c1cccc(Cl)c1)c1ccccc1	.	.	.	.	-3
CC(=O)C1=C(C)N(Cc2ccc(Br)cc2)C(=S)NC1c1cccc(F)c1 (stereo not given)	.	.	.	.	-2
C/C(=N\OCc1ccc(C#N)cc1)c1ccc(S(=O)(=O)N(C)C)cc1	-5	-8	8	96*	23
O=C(NC1CCCC1)c1cc(-c2ccc(F)cc2)on1	43	-19	19	62	-2
N/C(=N\OC(=O)c1cccc2ccccc12)c1cccnc1	41	0	0	35	45*
CC(C)/C=C1\CCc2c([nH]c3ccccc23)C1=O	36	-3	3	29	10
C[C@H](CO)N1C[C@H](C)[C@@H](CN(C)Cc2ccccc2)OCc2cnnn2CCCC1=O	.	.	.	.	-1
Cc1cc(NC(=O)CSc2nc(CCC3CCCC3)nc3ccccc23)no1	59*	.	.	.	-4
COc1ccc(C(=O)Nc2nc3cc(OC)c(OC)cc3c(=O)[nH]2)cc1	.	-86	86*	-2	-5
O=C(Cn1cc(COc2ccc(-n3cccc3)cc2)nn1)NS(=O)(=O)c1ccccc1C(F)(F)F	.	.	.	.	-1
COCCNc1nc(NCc2cc(-c3ccc(OC)cc3)no2)c2sccc2n1	.	.	.	.	-3
SMILES	HSF1 activator	SR-BI uptake up	SR-BI HDL uptake	MITF act	Wnt bcat act
Cc1ccc(S(=O)(=O)N2CCC(=O)N([C@H](COC(=O)Nc3ccccc3)Cc3ccccc3)CC2)cc1	.	.	.	.	3
Cc1ccc(-n2c(C(C)C)nc3oc4ccccc4c(=O)c3c2=O)cc1	41	14	-14	44	65*
Cc1ccc(CCC(=O)Nc2ccccc2F)s1	35	5	-5	61	62*
CN(c1ccc([N+](=O)[O-])cc1)c1cc2c(c3c1ccn3C)C1CCC2C1 (stereo not given)	.	.	.	.	1
Cn1c(=O)c2ncn(CC(=O)N/N=C/C=C/c3ccccc3)c2n(C)c1=O	60*	7	-7	-3	0
CC(=O)C1=CN(Cc2ccccc2)CCC1=O	.	245*	-245	-1	0
O=C(O)c1cc(N/N=C/C=C/c2ccccc2[N+](=O)[O-])ccc1Cl	11	-3	3	56	60*
CCN(c1ccccc1)S(=O)(=O)c1cc(NC(=O)Nc2ccccc2C#N)ccc1Cl	59*	21	-21	2	-3
COc1cc(C(=O)Nc2ccncc2)cc(OC)c1OC	-5	0	0	0	-3
